Assay outcomes: PubChem, The Scripps Research Institute Molecular Screening Center
In the library only some 2.4% were active in any assay of this set; here they are far more common.
VIM-2 inh = blocks Pseudomonas aeruginosa VIM-2 metallo-beta-lactamase; 0.89% of 290,000 active; inhibition, % at 5.6 µM; purified VIM-2, nitrocefin hydrolysis, epi-absorbance fluorescence;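 active = inhibition above the mean of all tested compounds plus 3 SD, cutoff set per screening run, cut at about 7.5% in these data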;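 also: red hydrolysis product quenches plate fluorescence so inhibitors raise well fluorescence; 0% = enzyme with DMSO and 100% = DMSO without enzyme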
sPLA2-III inh = Inhibits HGIII-sPLA2 liposome hydrolysis, primary screen; AID 743126; Q9NZ20; QFRET BODIPY PC-A2 liposome hydrolysis, fluorescence; inhibition, % at 12.2 µM; 0.56% of 370,000 active;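 active = inhibition above mean plus 3 SD of compounds lying within the high and low control bounds, cut at about 19% in these data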;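 also: 0% = median of test compound wells and 100% = no enzyme DMSO wells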
Target sequence (Q9NZ20 whole entry, looked up): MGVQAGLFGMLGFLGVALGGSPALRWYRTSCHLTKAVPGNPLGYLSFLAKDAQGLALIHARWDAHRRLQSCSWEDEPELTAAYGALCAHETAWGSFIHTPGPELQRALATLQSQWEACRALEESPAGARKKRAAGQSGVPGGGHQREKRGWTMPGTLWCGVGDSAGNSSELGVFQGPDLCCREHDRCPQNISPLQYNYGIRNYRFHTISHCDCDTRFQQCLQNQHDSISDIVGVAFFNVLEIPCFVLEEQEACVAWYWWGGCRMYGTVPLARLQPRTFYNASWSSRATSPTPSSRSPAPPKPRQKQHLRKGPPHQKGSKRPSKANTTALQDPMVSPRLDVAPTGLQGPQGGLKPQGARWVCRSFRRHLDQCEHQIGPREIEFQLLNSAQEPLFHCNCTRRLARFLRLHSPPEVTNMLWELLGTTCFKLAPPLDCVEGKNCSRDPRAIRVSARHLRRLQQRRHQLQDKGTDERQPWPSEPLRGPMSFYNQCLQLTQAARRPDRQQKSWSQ
IMP-1 inh = blocks Pseudomonas aeruginosa IMP-1 metallo-beta-lactamase. inhibition, % at 5.6 µM. 0.45% of 290,000 active. purified IMP-1, nitrocefin hydrolysis, epi-absorbance fluorescence. AID 1556;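 active = inhibition above the mean plus 3 SD of all compounds in the same screening run, cut at about 4.5% in these data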;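 also: 0% = IMP-1 with DMSO and 100% = DMSO wells lacking enzyme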
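System: Purified recombinant IMP-1 metallo-beta-lactamase enzyme | Measured by: Fluorescence quenching readout, ex 480/em 530 nm | Replication: Singlicate | Incubation: 15 min preincubation plus 25 min reaction at 25 °C | Evaluation: Percent inhibition from optical density relative to buffer-blank wells | Benchmarks: DMSO with and without IMP-1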
PfM18AAP inh = blocks P. falciparum M18 aspartyl aminopeptidase; 1.2% of 290,000 active; inhibition, % at 7.35 µM; recombinant PfM18AAP, H-Glu-NHMec fluorogenic cleavage;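 active = inhibition above the campaign mean inhibition over all tested compounds plus 3 SD, cut at about 28% in these data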;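 also: 0% = plate median of test compound wells and 100% = 2 mM ZnCl2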
An asterisk follows results filed as active; nt = no result shown.

SMILES	VIM-2 inh	sPLA2-III inh	IMP-1 inh	PfM18AAP inh
C=CCn1c(-c2ccccn2)n[nH]c1=S	nt	5	nt	nt
CNC(=O)c1cc2c(-c3ccccc3)nn(C)c2s1	1	-9	-3	-4
CCOC(=O)c1sc(NC(=O)c2cc(-c3ccc(C)cc3)nc3ccccc23)c(C#N)c1C	-4	6	-3	2
COc1cc(OC)c2c(=O)cc(-c3ccccc3)oc2c1	-1	-5	-1	5
CCOC(=O)Cc1csc(N/N=C\c2ccc(N(C)C)cc2)n1	-4	-5	-4	38*
Cc1cccc(C(=O)N/C(=C\c2ccco2)C(=O)N2CCCC2)c1	1	-5	-1	29*
CCCN(CCC)CCNC(=O)c1cc2c(=O)n(CC)c3ccccc3c2s1	10*	-7	-1	0
C/C(=N/NC(=O)c1ccco1)c1ccc(NC(=O)c2ccc(Br)o2)cc1	-4	3	-4	-2
COc1ccc(/C=C2\Sc3ccc(C(=O)NCc4cccnc4)cc3N(C)C2=O)cc1OC	11*	-13	-3	13
Cc1ccc(CNC(=O)Nc2ccc(F)cc2F)n1C	-2	-5	0	30*
O=C1NN(c2ccccc2)C(=O)/C1=C\c1ccccc1OCC(=O)N1CCOCC1	-1	-1	4.5*	-10
CN(C)CC(=O)N[C@@H]1C[C@@H]2O[C@@H](CO)CC[C@@H]2O[C@@H]1CCc1ccc(-c2ccc(F)cc2)cc1	nt	-15	nt	nt
C=CCN(Cc1ccccc1)C(C#CC(=C)C)Cc1ccccc1 (stereo not given)	nt	9	nt	nt
Cc1nc(C)c(-c2ccnc(/N=C/NO)n2)s1	1	2	-3	-5
CCC(C)NC(=O)c1cnn2c1NC(c1ccc3c(c1)OCO3)CC2C(F)(F)F (stereo not given)	-2	-8	-2	-2
Oc1ccccc1C=Nc1cccc2ccccc12	0	9	-2	12
NC(=O)C1CCN(S(=O)(=O)c2cccc(C(=O)O)c2)CC1	0	1	32*	-11
NC(=S)Cc1ccc(Cl)cc1Cl	-2	11	-1	-6
Cc1cccc(NC(=O)c2cc3c(=O)n4ccccc4nc3s2)c1	1	5	-1	-11
O=C(Nc1cccn(Cc2c(F)cccc2Cl)c1=O)NC1CCCCC1	2	-6	0	28*
Cc1ccc(-c2nnc3c4ccccc4c(C)nn23)cc1S(=O)(=O)N1CCN(C)CC1	12*	-1	-2	4
CCCCC(=O)N(Cc1ccc(-c2ccccc2-c2nn[nH]n2)cc1)[C@H](C(=O)O)C(C)C	-3	nt	11*	2
Cc1ccccc1Cn1cc(CN2[C@@H](C)COc3cc(Br)ccc3S2(=O)=O)nn1	nt	-4	nt	nt
O=C(COc1ccc2ccc(=O)oc2c1)NCCN1CCOCC1	nt	18	nt	nt
O=C(Nc1ccc(Cl)cc1C(=O)Nc1ccncc1)c1ccco1	8.2*	-11	-3	2
SMILES	VIM-2 inh	sPLA2-III inh	IMP-1 inh	PfM18AAP inh
COC(=O)c1cc(Sc2cccc(Cl)c2Cl)ccn1	9.2*	0	-2	13
Cc1[nH]n(-c2ccccc2)c(=O)c1N=Nc1c(O)cc(S(=O)(=O)N(C)C)c2ccccc12	nt	31*	nt	nt
Cn1c(SCC(=O)NNC(=O)c2ccccc2O)nnc1-c1ccccc1	0	6	-1	21
Cc1ccc(OCCN2CCNCC2)c([N+](=O)[O-])c1	-4	-5	-1	8
Nc1nc(SCC(=O)Nc2ncc(C(F)(F)F)cc2Cl)n[nH]1	-3	-6	-3	28*
CN1CCN(C2=Nc3c(Cl)cc(Cl)c4cccc2c34)CC1	7.7*	-13	0	7
CCOc1ccc(CCN2C(=S)N([C@@H](CC(C)C)CN3CCCC3CN3C(=S)NC[C@@H]3CC(C)C)C[C@@H]2CC(C)C)cc1 (stereo not given in full)	nt	-2	nt	nt
COc1ccc(OC)c(NC(=O)C2C3CCC(C3=C(C)C)C2C(=O)O)c1 (stereo not given)	8.8*	9	-1	12
COc1cc(OC)c(NC(=O)c2csc(C)c2)cc1Cl	-3	8	-1	5
Nc1nnnn1CC(=O)N/N=C/c1cc([N+](=O)[O-])ccc1Cl	0	-4	0	-3
CCn1c(SCC(=O)N2CCOCC2)nc2c([nH]c3ccccc32)c1=O	8.0*	6	-1	3
O=C1CCCC2=C1Sc1ccc(Cl)cc1N2	0	9	2	30*
